Here are results for four compounds from paper PMC7893122 (Acta Pharmaceutica Sinica. B, 2020).

The subject of one series is SKM-1. In words: Cell growth inhibition. The format is cell-based. Particulars: Homo sapiens, SKM-1, 72 h. The method, boiled down: (§1)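 Cells seeded in 96-well plates and incubated overnight. DMSO stocks of test compound were thawed at room temperature, diluted with saline to working concentrations, and added for 72 h. Growth read by CCK-8 assay, giving IC50/GI50.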
The subject of another series is SMO^W535L. The series can be described thus: GLI-luciferase activity in light2 cells with ectopic SMO^W535L. Format: cell-based. Particulars: read-out: IC50, GLI-luciferase activity induced by SMO^W535L. The procedure, abridged:
(§2)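 NIH-3T3-derived light2 reporter cells (stable GLI-responsive firefly luciferase plus renilla vector) with forced SMO expression, exposed to test compound for 36 h. Dual-luciferase kit read-out; firefly signal normalised to TK-renilla.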

A further series has as its system DOHH-2. The series can be described thus: Cell growth inhibition. Format: cell-based. Particulars: Homo sapiens, DOHH-2, 72 h. The procedure, abridged: as §1
The next series has as its system endogenous GLI2. The series can be described thus: Western blot of endogenous GLI2 in light2 cells. Format: cell-based. Particulars: 25 at 10 and 100 nmol/L, GDC-0449 100 nmol/L. The method, boiled down: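 Light2 cells treated with test compound, lysed in LDS sample buffer, and run on SDS-PAGE. Immunoblotting used anti-GLI2 (1:1000), with GAPDH (1:5000) as reference.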
Background: In western blotting, separated proteins are transferred to a membrane and probed.

A short description of series [1]: Pharmacokinetics in Sprague–Dawley rats. Format: in vivo. Particulars: rat; for AUC(0-inf) / AUC(0-t) / MRT inf / clearance / half-life / Cmax / Tmax: Sprague-Dawley, plasma; for Vss_obs: i.v. 1 mg/kg.
The next series deals with HT1080. The series can be described thus: Cell growth inhibition. Particulars: Homo sapiens, HT-1080, 72 h. Format: cell-based. The method, boiled down: as §1
In the next series the target is BRD4 (BD1) (Homo sapiens, UniProt O60885). In words: Homogeneous time-resolved fluorescence binding assay, BRD4. Particulars: IC50 BRD4 (BD1), mean ± SD from three separate experiments.
The next series concerns H1975. The series can be described thus: Cell growth inhibition. Particulars: Homo sapiens, NCI-H1975, 72 h. Format: cell-based. The procedure, abridged: as §1
The subject of the next series is SMO^WT. The series can be described thus: GLI-luciferase activity in light2 cells with ectopic SMO^WT. Format: cell-based. Particulars: read-out: IC50, GLI-luciferase activity induced by SMO^WT. The procedure, abridged: as §2
For the next series, the system named is TOV-21G. In words: Cell growth inhibition. Particulars: Homo sapiens, TOV21G, 72 h. The format is cell-based. The procedure, abridged:
as §1

In a further series the test system is CHL normal cell line. In words: Cell growth inhibition. Format: cell-based. Particulars: 72 h. The method, boiled down: as §1
The test system of a further series is GLI2-MYC. The series can be described thus: Western blot of exogenous GLI2-MYC in transfected light2 cells. Format: cell-based. Particulars: light2 cells transfected with GLI2-MYC. The procedure, abridged: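 Light2 cells lipofected with FLAG-GLI1 or MYC-GLI2-FL; test compound added 24 h after transfection. Lysis in LDS sample buffer, then SDS-PAGE. Immunoblots probed with tag or GLI2 antibodies (1:1000), with GAPDH (1:5000) as reference.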

For a further series, the system named is HSC-2. The series can be described thus: Cell growth inhibition. Format: cell-based. Particulars: Homo sapiens, HSC-2, 72 h. The procedure, abridged:
as §1

A further series has as its target hERG channel (Homo sapiens, UniProt Q12809). In words: hERG inhibition. The format is cell-based.
A further series has as its system Colo680N. The series can be described thus: Cell growth inhibition. Format: cell-based. Particulars: Homo sapiens, COLO-680N, 72 h. The procedure, abridged: as §1
For the next series, the system named is KYSE450. The series can be described thus: Cell growth inhibition. Format: cell-based. Particulars: Homo sapiens, KYSE-450, 72 h. The method, boiled down: as §1
A further series concerns SMO^D473H. The series can be described thus: GLI-luciferase activity in light2 cells with ectopic SMO^D473H. The format is cell-based. Particulars: read-out: IC50, GLI-luciferase activity induced by SMO^D473H. The procedure, abridged:
as §2

Series [2] relates to HH signaling pathway (GLI-responsive firefly luciferase reporter). In words: Dual luciferase reporter assay. The format is cell-based. Particulars: read-out: IC50 GLI-luc reporter. A general note: Reporter assays use an easily measured gene product as a stand-in for the process of interest.
A further series deals with GLI2. The series can be described thus: GLI-luciferase activity in light2 cells after transfection with GLI2. Format: cell-based. Particulars: read-out: IC50, GLI-luciferase activity provoked by forced expression of GLI2. The procedure, abridged: (§3)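 Light2 cells (NIH-3T3 stably carrying GLI-responsive firefly luciferase and renilla expression vector) lipofected with FLAG-GLI1 or MYC-GLI2-FL. Test compound added 24 h post-transfection, then 36 h exposure. Dual-luciferase read-out, firefly normalised to TK-renilla.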

Series [3] has as its system SMOA1 MB allografts (SMO^W539L). The series can be described thus: SMOA1 MB allograft model. Format: in vivo, nude mice. Particulars: bid. The method, boiled down:
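Primary SMOA1 MB allografts from ND2:SMOA1 transgenic mice grafted subcutaneously into nude mice. Dosing started at 100–150 mm3 tumour size: test compound p.o. twice daily, vehicle 0.5% CMC-Na, n ≥ 3 per group. Caliper measurement every 3 days; volume = 0.5 × length × width². Body weight tracked; group means ± SEM.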

Another series deals with N87. The series can be described thus: Cell growth inhibition. Format: cell-based. Particulars: 72 h. The procedure, abridged:
as §1

For a further series, the system named is CAL27. In words: Cell growth inhibition. Format: cell-based. Particulars: Homo sapiens, CAL-27, 72 h. The procedure, abridged: as §1
The next series has as its system GLI1. The series can be described thus: GLI-luciferase activity in light2 cells after transfection with GLI1. Particulars: read-out: IC50, GLI-luciferase activity provoked by forced expression of GLI1. Format: cell-based. The method, boiled down: as §3
In another series the test system is H3132. The series can be described thus: Cell growth inhibition. The format is cell-based. Particulars: 72 h. The method, boiled down:
as §1

The next series deals with SMO wild MB. Particulars: 20 mg/kg p.o., bid; cited from earlier work.

Sequence of hERG channel (Q12809 whole entry): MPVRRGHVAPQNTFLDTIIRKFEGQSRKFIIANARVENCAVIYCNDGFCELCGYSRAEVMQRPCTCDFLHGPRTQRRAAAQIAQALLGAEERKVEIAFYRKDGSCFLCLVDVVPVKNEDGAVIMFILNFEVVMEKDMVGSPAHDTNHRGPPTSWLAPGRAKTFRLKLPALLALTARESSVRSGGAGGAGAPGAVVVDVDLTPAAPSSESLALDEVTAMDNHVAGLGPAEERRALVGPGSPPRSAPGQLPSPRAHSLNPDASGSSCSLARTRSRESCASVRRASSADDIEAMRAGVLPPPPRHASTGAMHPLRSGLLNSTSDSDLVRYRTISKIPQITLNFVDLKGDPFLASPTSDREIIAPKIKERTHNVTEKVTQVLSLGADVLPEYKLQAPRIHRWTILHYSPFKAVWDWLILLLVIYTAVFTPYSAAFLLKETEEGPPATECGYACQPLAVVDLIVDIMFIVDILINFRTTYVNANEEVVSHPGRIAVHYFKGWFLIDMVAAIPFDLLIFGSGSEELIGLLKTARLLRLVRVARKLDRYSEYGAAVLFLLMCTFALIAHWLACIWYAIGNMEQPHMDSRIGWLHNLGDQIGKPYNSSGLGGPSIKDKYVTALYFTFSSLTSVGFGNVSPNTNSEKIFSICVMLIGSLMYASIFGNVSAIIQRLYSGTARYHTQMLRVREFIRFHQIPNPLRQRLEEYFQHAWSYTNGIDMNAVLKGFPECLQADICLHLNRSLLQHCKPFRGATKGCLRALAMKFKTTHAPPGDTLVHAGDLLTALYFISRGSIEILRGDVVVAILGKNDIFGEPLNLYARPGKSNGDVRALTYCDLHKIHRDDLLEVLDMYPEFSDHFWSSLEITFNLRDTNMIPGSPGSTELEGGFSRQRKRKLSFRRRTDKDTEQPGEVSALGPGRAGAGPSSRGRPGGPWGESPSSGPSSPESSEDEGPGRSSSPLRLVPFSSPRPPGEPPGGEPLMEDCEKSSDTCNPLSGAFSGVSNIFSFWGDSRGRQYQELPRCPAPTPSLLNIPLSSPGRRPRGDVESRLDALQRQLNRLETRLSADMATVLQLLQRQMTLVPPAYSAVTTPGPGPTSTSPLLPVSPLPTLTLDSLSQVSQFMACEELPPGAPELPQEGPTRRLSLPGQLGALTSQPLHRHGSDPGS

Consider `Cn1cc(-c2cc(N3CCCCS3(=O)=O)ccc2Oc2ccc(F)cc2F)c2c(F)c[nH]c2c1=O` [Compound 25], for which the GI50 – broadly, the concentration that inhibits growth by half – in the series with SKM-1 was 19 nM; with DOHH-2, 6.6 nM; with HT1080 it was 1000 nM; in the series with H1975, 34 nM; in the series on TOV-21G it was 23 nM; in the series with CHL normal cell line, over 10 µM. The GI50 was determined as 770 nM with HSC-2; 2300 nM with Colo680N; 1600 nM in the series on KYSE450; 130 nM in the series with N87; 110 nM with CAL27; 140 nM in the series on H3132. Also, the IC50 (commonly the point on the concentration scale where inhibition reaches its midpoint) with SMO^W535L was found to be 1.13 nM; on BRD4 (BD1) it was 1.51 ± 0.43 nM; in the series with SMO^WT it was 1.16 nM; against hERG channel it was 27.3 µM; in the series with SMO^D473H it was 1.44 nM; in series [2], 0.48 ± 0.08 nM. The values for the concentration for half-maximal inhibition (IC50) in the series with GLI2 and in the series on GLI1 were 2.2 nM and 0.97 nM, respectively. Further, in the series with endogenous GLI2, the “Effect on abundance of endogenous GLI2 proteins” value is on record as “dramatically reduced”. The AUC(0-inf) (in general, the area under the concentration-time curve extrapolated to infinity) in series [1] (iv, 1 mg/kg) was 614 ng·h/mL; in series [1] (po, 3 mg/kg), 406 ng·h/mL. The AUC(0-t) (as a rule, the area under the concentration-time curve up to a stated or last time point) stood at 614 ng·h/mL in series [1] (iv, 1 mg/kg) and 406 ng·h/mL in series [1] (po, 3 mg/kg). For the same compound, the MRT inf (usually the average time that molecules of a dose stay in the body) in series [1] (iv, 1 mg/kg) was 46.2 min; in series [1] (po, 3 mg/kg), 57 min. In addition, the clearance (usually the rate of elimination divided by the concentration) in series [1] (iv, 1 mg/kg) stood at 27.2 mL/min/kg. Further, the half-life (as a rule, the time needed for the level to fall by half in the phase considered) in series [1] (iv, 1 mg/kg) is 32.4 min; in series [1] (po, 3 mg/kg), 57.6 min. Besides, the highest level in series [1] (po, 3 mg/kg) (Cmax) was 503 ng/mL. Also, in [1] (po, 3 mg/kg), the Tmax (as a rule, the time at which the peak concentration occurs) amounted to 15 min. Moreover, the Vss_obs in series [1] was determined as 1258 mL/kg. Besides, the “Effect on expression of exogenous GLI2-MYC” value with GLI2-MYC was “failed to inhibit”. In addition, the Tolerability result in series [3] (5 mg/kg p.o.) and in [3] (10 mg/kg p.o.) was “well tolerant” each time. In addition, the “tumor growth inhibition (TGI)” value was determined as 83.3% in series [3] (5 mg/kg p.o., Fig. 6A); 88.2% in series [3] (10 mg/kg p.o., Fig. 5A); 87.6% in series [3] (10 mg/kg p.o., Fig. 6A). The Body weight change entry in [3] (10 mg/kg p.o., Fig. 5B) is on record as “No obvious body weight loss”.
On to `Cn1cc(-c2cc(N3CCCS3(=O)=O)ccc2Oc2ccc(F)cc2F)c2c(F)c[nH]c2c1=O` [Compound 24], for which, in [1] (iv, 1 mg/kg), the area under the curve AUC(0-inf) was determined as 509 ng·h/mL, the AUC(0-t) was found to be 509 ng·h/mL, the MRT inf was determined as 45.6 min and the clearance is 33.2 mL/min/kg. Also, the half-life in series [1] (iv, 1 mg/kg) is 33.6 min. Besides, in series [1] (po, 3 mg/kg), the AUC(0-inf) amounted to 473 ng·h/mL, the area under the curve AUC(0-t) came out at 473 ng·h/mL, the peak level (Cmax) was 474 ng/mL and the mean residence time (MRT inf) was 75.6 min. Also, in series [1] (po, 3 mg/kg), the time of peak concentration (Tmax) was 30 min and the half-life is 57 min. Also, in [1], the Vss_obs was 1513 mL/kg. In addition, the IC50 on BRD4 (BD1) stood at 0.5 ± 0.06 nM. At hERG channel, this compound gave an IC50 of over 40 µM. Besides, the concentration for half-maximal inhibition (IC50) in series [2] was determined as 0.93 ± 0.16 nM.
As for `CS(=O)(=O)c1ccc(C(=O)Nc2ccc(Cl)c(-c3ccccn3)c2)c(Cl)c1` [GDC-0449, reference compound], in the series on SMO wild MB, the “Tumor growth inhibition in SMO wild MB mice” value is reported as “complete tumor growth inhibition”. Also, the “Effect on abundance of endogenous GLI2 proteins” value in the series on endogenous GLI2 was “no effect”. Besides, the “Effect on tumor growth” value in series [3] (20 mg/kg p.o., Fig. 5A) was “failed to affect the tumor growth”.
In series [1] (iv, 1 mg/kg), `CCNC(=O)c1cc2c(-c3cc(N4CCCCS4(=O)=O)ccc3Oc3ccc(F)cc3F)cn(C)c(=O)c2[nH]1` [Compound 31] had an AUC(0-inf) of 217 ng·h/mL, an area under the curve AUC(0-t) of 213 ng·h/mL, an MRT inf of 34.2 min and a clearance of 77.6 mL/min/kg. In series [1] (iv, 1 mg/kg), the half-life was 41.4 min. Moreover, in [1] (po, 3 mg/kg), the AUC(0-inf) was 22.1 ng·h/mL, the AUC(0-t) was 18.3 ng·h/mL, the Cmax (usually the highest concentration seen after dosing) was 15.5 ng/mL and the MRT inf was found to be 143 min. Moreover, in [1] (po, 3 mg/kg), the time to peak (Tmax) was 19.8 min and the half-life was 93 min. In [1], this compound yielded a Vss_obs of 3512 mL/kg. The IC50 on BRD4 (BD1) is 0.13 ± 0.005 nM. In addition, the IC50 on hERG channel worked out at 11.7 µM. Moreover, the IC50 in [2] was found to be 0.81 ± 0.24 nM.
